High-throughput results deposited in PubChem BioAssay by Johns Hopkins Ion Channel Center.
In the library only some 3.8% were active in any assay of this set; here they are far more common.
KCNK3 block: human KCNK3 channel inhibition, primary screen. O14649. CHO-KCNK3 thallium flux, FluxOR fluorescence; stronger effect = lower value. B-score at 10 µM. hit rate 0.84% among 340,000. AID 602410;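 active = B-score under library mean minus 4 SD, starting fluorescence ratio at most library mean plus 5 SD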;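 note: more negative B-score means stronger inhibition of thallium flux through KCNK3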
KCNQ1 block: human KCNQ1 channel inhibition; hit rate 1.3% among 310,000; AID 2642; P51787; CHO-K1 KCNQ1, FluxOR thallium flux fluorescence; stronger effect = higher value; B-score at 10 µM;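 active = compounds whose thallium flux B-score, printed positive for inhibition, exceeds three library SD while starting fluorescence stays within three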;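 note: channel opened by potassium depolarization with thallium stimulus after 20 min compound exposure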
Kir21 block: blocks the mouse Kir2.1 inward-rectifier potassium channel; P35561; HEK293-Kir2.1, FluxOR thallium flux fluorescence; stronger effect = lower value; B-score at 10 µM; hit rate 0.85% among 310,000; AID 1672;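 active = fluorescence ratio B-score at or below minus 3 SD of library scores, with starting-brightness B-score within 2 SD, cut at about -4.2 in these data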;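 note: channel flux triggered by added potassium and thallium sulfate stimulus; B-score of peak minus minimum fluorescence over baseline after thallium stimulus; more negative B-score means stronger Kir2.1 block with less thallium influx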
KCNQ1 pot: human KCNQ1 channel potentiation or activation; hit rate 0.35% among 310,000; B-score at 10 µM; CHO-K1 KCNQ1, thallium flux FluxOR fluorescence; stronger effect = higher value; P51787;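 active = fluorescence ratio B-score, a plate-corrected score, at least three library SD, with initial intensity B-score within 5 SD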
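Test system: CHO-K1 cells stably expressing KCNQ1 / Medium: assay buffer / Also added: depolarizing K+/Tl+ stimulus, K2SO4 and Tl2SO4 each 12.5 mM in 5x stock / Incubation: 90 min dye loading and 20 min compound exposure, both at room temperature / Signal: thallium influx via FluxOR fluorescence, kinetic imaging / Evaluation: B score of baseline-normalized fluorescence ratio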
KCNK9 inh: inhibitors of human KCNK9 two-pore domain potassium channel | AID 488922 | hit rate 1.2% among 310,000 | B-score at 10 µM | HEK293 KCNK9, FluxOR thallium flux fluorescence; stronger effect = lower value;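 active = ratio B-score over 3 SD below the library mean, with starting fluorescence within 5 SD of its mean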;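 note: negative B-score means less thallium flux so channel inhibition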
hERG protect: compounds protecting human hERG from proarrhythmic drug block; Q12809; CHO-hERG, FluxOR thallium flux, dofetilide IC70 present; activation (rescue from dofetilide block), less the hit threshold, % at 10 µM; hit rate 0.51% among 310,000; AID 1511;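 active = activation above the mean of controls blocked by dofetilide plus 5 SD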;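 note: thallium influx through hERG after potassium depolarization seen as dye fluorescence rise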
Target sequence (Q12809 whole entry, looked up): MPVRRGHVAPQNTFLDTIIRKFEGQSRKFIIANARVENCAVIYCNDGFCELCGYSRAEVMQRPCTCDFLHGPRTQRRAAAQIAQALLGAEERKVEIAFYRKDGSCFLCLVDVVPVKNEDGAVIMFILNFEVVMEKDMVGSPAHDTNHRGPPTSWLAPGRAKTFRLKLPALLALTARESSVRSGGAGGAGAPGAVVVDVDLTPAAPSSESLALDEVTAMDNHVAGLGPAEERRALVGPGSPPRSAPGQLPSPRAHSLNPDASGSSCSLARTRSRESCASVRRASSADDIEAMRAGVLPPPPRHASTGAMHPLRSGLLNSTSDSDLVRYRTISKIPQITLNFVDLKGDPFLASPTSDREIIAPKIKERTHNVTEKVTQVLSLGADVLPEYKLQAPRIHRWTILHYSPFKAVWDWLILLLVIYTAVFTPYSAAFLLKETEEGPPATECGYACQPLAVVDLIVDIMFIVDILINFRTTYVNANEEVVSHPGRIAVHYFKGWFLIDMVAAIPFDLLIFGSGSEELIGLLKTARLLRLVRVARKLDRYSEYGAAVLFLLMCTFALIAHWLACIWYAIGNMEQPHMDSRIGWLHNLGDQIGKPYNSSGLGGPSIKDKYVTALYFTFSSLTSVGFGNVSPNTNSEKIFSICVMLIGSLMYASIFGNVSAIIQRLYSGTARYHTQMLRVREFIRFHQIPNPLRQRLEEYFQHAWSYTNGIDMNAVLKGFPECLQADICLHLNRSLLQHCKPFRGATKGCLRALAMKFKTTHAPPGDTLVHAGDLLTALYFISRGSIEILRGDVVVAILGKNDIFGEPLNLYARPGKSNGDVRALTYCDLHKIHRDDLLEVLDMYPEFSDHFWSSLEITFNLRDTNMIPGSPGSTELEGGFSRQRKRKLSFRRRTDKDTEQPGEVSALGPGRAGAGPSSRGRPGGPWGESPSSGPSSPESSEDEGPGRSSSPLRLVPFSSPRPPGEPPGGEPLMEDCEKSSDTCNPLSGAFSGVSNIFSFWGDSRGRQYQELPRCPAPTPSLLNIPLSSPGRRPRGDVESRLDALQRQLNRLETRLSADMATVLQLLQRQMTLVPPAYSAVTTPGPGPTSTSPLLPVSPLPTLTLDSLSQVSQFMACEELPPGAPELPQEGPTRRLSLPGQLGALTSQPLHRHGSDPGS
KCNK3 confirm: confirmation of human KCNK3 two-pore domain potassium channel inhibitors. shares compounds with KCNK3 block. CHO-KCNK3 thallium flux, FluxOR fluorescence; 0% buffer, 100% carvedilol maximal block. ratio percent of control, % at 10 µM. hit rate 99% among 2,400;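 active = ratio percent of control, averaged over triplicates, above buffer control mean plus 5 SD, cut at about 64% in these data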;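 note: ratio is the fluorescence rise from min to max over baseline after thallium stimulus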
KCNK3 noninduced: activity in cells without induced KCNK3 expression | shares compounds with KCNK3 block | non-induced KCNK3 parental cells, FluxOR thallium flux; stronger effect = lower value | thallium flux ratio (lower = more inhibition) at 10 µM | hit rate 40% among 2,400 | AID 651747;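 active = thallium flux ratio, averaged over three wells, more than 5 SD below the buffer control mean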;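 note: host cells are CHO cells without KCNK3 induction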
Each line names hits and unclear results; the compound was inactive in the other large screens (follow-up assays come after a bar, where shown).

Cc1ccc(S(=O)(=O)N(C)C)cc1-n1c(SCC(=O)N(C)C)nc2ccccc2c1=O	none
COc1cc(NS(=O)(=O)c2ccc(NC(=S)Nc3ccccc3)cc2)nc(OC)n1	none
COc1cc(CO)cc(Br)c1OCC(=O)Nc1cccc2ccccc12	none
O=C(Cc1ccc(F)cc1)Nc1nc(-c2ccc(F)c(F)c2)cs1	KCNK3 block -11 | KCNK3 confirm 130 | KCNK3 noninduced inactive
CCCC(=O)Nc1cc(C)c(NC(=O)c2ccco2)cn1	none
CCn1c(-c2cc(-c3ccc(C)cc3)nc3ccccc23)n[nH]c1=S	none
COc1ccc(C(=O)OCc2cc(C)ccc2C)cc1S(=O)(=O)N1CCCC1	KCNK3 block -14.4 (no result: KCNQ1 block, Kir21 block, KCNQ1 pot, KCNK9 inh, hERG protect) | KCNK3 confirm 93.3 | KCNK3 noninduced inactive
Cc1onc(-c2ccccc2)c1C(=O)OCCOc1ccc([N+](=O)[O-])cc1[N+](=O)[O-]	KCNK3 block -10.2 | KCNK3 confirm 92.0 | KCNK3 noninduced inactive
O=C(O)c1ccc(-n2c(-c3ccc(Br)cc3)n[nH]c2=S)cc1	none
O=C(NC1CCN(C(=O)N2c3ccccc3Sc3ccccc32)CC1)c1ccccc1Cl	KCNK3 block -10.4, KCNK9 inh -7.34 | KCNK3 confirm 109.3 | KCNK3 noninduced inactive
CC(C)Cc1ccc(C(C)C(=O)Nc2cccnc2)cc1 (centres undefined)	none
Cc1ccccc1-c1nc(CN2CCC(C(=O)NCc3cccs3)CC2)c(C)o1	none
CC(=O)N(C)N1c2ccccc2CCc2ccccc21	KCNK3 block -8.8 | KCNK3 confirm 109 | KCNK3 noninduced inactive
O=C1c2cccc3cccc(c23)C(=O)N1CCc1ccccc1	KCNK3 block -9.6 | KCNK3 confirm 117.7 | KCNK3 noninduced inactive
CCc1cccc(NC(=O)c2cccc3c2C(=O)N(C2CCCCC2)C3)c1	KCNK3 block -8.7 | KCNK3 confirm 78 | KCNK3 noninduced inactive
O=C(c1ccc2ccccc2c1)N1CCN(S(=O)(=O)/C=C/c2ccccc2)CC1	KCNK3 block -9.1 | KCNK3 confirm 96 | KCNK3 noninduced inactive
S=c1[nH]nc(-c2ccc(Br)cc2)n1-c1ccc(Br)cc1	KCNK3 block -11.3 | KCNK3 confirm 74.7 | KCNK3 noninduced inactive
COC(=O)N/N=C/c1cc(N=Nc2ccccc2)ccc1O	KCNK3 block -11, KCNK9 inh -7.2 | KCNK3 confirm 109 | KCNK3 noninduced 0.15
CC(=O)Oc1c(S(=O)(=O)c2ccccc2)c(C)nn1C(C)(C)C	none
CN(CC(=O)NCC1CCCCC1)S(=O)(=O)c1ccc(Cl)cc1	none
CCOc1nc(CC(C)C)c2c(c1C#N)CC(C)(C)OC2	KCNK3 block -9 | KCNK3 confirm 111 | KCNK3 noninduced inactive
CN(C)c1ccc(C(=O)N=c2sccn2C)cc1[N+](=O)[O-]	none
Cc1cccc(C)c1NS(=O)(=O)c1cc2c3c(c1)CCN3C(=O)CC2	none
CCN(CC)CCCNC(=O)c1cc2c(Cl)nc3ccccc3c2s1	none
COc1ccc(CNn2c(-c3cccs3)nc3ccccc3c2=O)cc1OC	KCNK3 block -9.27 | KCNK3 confirm 91.3 | KCNK3 noninduced inactive
CN1CCN(S(=O)(=O)NC[C@H]2O[C@@H](n3cnc4c(N)ncnc43)[C@H](O)[C@@H]2O)CC1	none (no result: KCNQ1 block, Kir21 block, KCNQ1 pot, KCNK9 inh, hERG protect)
CN(C)CCNC(=O)C1CCN(S(=O)(=O)c2ccc3ccccc3c2)CC1	none
O=C(c1ccc2c(c1)OCO2)C1CCCN(Cc2cc(F)ccc2-n2cccn2)C1 (centres undefined)	none
CCc1nc(N2CCN(C(=S)NCCCOC)CC2)c2c3c(sc2n1)CCCC3	KCNK3 block -8.9 | KCNK3 confirm 95 | KCNK3 noninduced 0.15
CC(C)n1c(SCC(=O)N2c3ccccc3Sc3ccccc32)nc2c1c(=O)n(C)c(=O)n2C	KCNK3 block -10.8 | KCNK3 confirm 97.7 | KCNK3 noninduced inactive
CCn1c2ccccc2c2nnc(SCc3ccccc3)nc21	KCNK3 block -12, KCNK9 inh -6.6 | KCNK3 confirm 106 | KCNK3 noninduced inactive
COCCCN(C(=S)Nc1cc(Cl)cc(Cl)c1)C(C)c1ccccn1 (centres undefined)	KCNK3 block -10.7, KCNQ1 block 8 | KCNK3 confirm 123.0 | KCNK3 noninduced 0.158
COc1c(C(=O)Nc2nccs2)ccc2ccccc12	none
CCCCN(C)Cc1cc(=O)oc2ccc3ccccc3c12	KCNK3 block -9.29 | KCNK3 confirm 120.0 | KCNK3 noninduced 0.146
COc1ccc2c(c1)c(CC(=O)NCc1cc([N+](=O)[O-])ccc1O)c(C)n2C(=O)c1ccc(Cl)cc1	KCNK3 block -13, KCNQ1 block 11 | KCNK3 confirm 135 | KCNK3 noninduced 0.11
CCCSc1nnc2c(n1)OC(c1cccn1C)N(C(C)=O)c1ccccc1-2 (centres undefined)	KCNK3 block -13 | KCNK3 confirm 122 | KCNK3 noninduced inactive
Cc1cccc(NS(=O)(=O)c2cc(C(=O)NCCC3=CCCCC3)ccc2Cl)c1	KCNK3 block -12.2 | KCNK3 confirm 118.3 | KCNK3 noninduced 0.152
CCCCC/C=C/C1=CC(=O)C[C@H](c2ccc(OC)c(OC)c2)C1	none (no result: KCNQ1 block, Kir21 block, KCNQ1 pot, KCNK9 inh, hERG protect)
COC(=O)c1ccccc1NC(=O)CNc1ccc(F)c(S(=O)(=O)N2CCOCC2)c1	none (no result: KCNQ1 block, Kir21 block, KCNQ1 pot, KCNK9 inh, hERG protect)
CCC(C(=O)Nc1ccccc1F)n1nc(C)c2c(C)n(-c3ccccc3)nc2c1=O (centres undefined)	KCNK3 block -12 | KCNK3 confirm 89 | KCNK3 noninduced inactive
COc1ccc(-c2csc(/C(C#N)=C\c3ccc(O)c([N+](=O)[O-])c3)n2)cc1OC	KCNK3 block -10.5 | KCNK3 confirm 116.3 | KCNK3 noninduced 0.138
O=C(NCc1ccc(Cl)cc1)c1ccc(S(=O)(=O)N2CCCCC2)cc1	none (no result: KCNQ1 block, Kir21 block, KCNQ1 pot, KCNK9 inh, hERG protect)
O=S(=O)(c1cccc(Br)c1)N1CCN(c2ncnc3scc(-c4ccccc4)c23)CC1	none (no result: KCNQ1 block, Kir21 block, KCNQ1 pot, KCNK9 inh, hERG protect)
COc1ccc(NC(=O)CSc2nc(C3CC3)nc3ccccc23)c(OC)c1	none
Cc1sc2nc(SCc3nnc(-c4cccs4)o3)n(C3CCCC3)c(=O)c2c1C	KCNK3 block -12, KCNQ1 block 8 | KCNK3 confirm 79 | KCNK3 noninduced inactive
O=C(Cc1cccc2ccccc12)Nc1nc(-c2cccc([N+](=O)[O-])c2)cs1	none
COc1ccccc1NC(=O)C1CCCN1C(=O)Nc1ccc(F)cc1 (centres undefined)	none
Cc1cccc(Nc2nc(N)c([N+](=O)[O-])c(N3CC(C)OC(C)C3)n2)c1 (centres undefined)	KCNK3 block -8.96 | KCNK3 confirm 88.3 | KCNK3 noninduced inactive
O=C(CSCc1ccccc1)Nc1ccccc1C(=O)Nc1ccc(C(=O)O)cc1	none
